This is an account of results in ChEMBL document CHEMBL1123506, “Unsaturated heterocyclic amines as potent time-dependent inhibitors of dopamine beta-hydroxylase” (J Med Chem, 1986).

Molecules are shown by their SMILES.

For assay [1], the target named is T1, Dopamine beta-hydroxylase (Bos taurus) (UniProt P15101).
T1 sequence (whole entry): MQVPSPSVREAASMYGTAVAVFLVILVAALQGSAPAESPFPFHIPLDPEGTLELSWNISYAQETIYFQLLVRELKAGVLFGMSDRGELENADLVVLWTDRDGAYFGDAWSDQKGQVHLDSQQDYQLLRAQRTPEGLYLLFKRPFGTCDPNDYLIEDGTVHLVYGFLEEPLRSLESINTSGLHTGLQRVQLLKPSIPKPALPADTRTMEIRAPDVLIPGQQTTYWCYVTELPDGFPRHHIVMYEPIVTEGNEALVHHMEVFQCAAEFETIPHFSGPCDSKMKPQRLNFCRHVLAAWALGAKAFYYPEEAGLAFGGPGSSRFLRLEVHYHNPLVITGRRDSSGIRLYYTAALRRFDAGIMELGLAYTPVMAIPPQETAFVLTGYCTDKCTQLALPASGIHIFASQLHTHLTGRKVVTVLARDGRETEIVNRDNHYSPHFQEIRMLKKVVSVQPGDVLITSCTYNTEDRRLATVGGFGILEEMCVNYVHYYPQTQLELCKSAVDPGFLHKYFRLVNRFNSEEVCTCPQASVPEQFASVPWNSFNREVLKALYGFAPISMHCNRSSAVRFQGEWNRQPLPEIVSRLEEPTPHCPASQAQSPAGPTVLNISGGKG
Description: Compound was determined for the kinetic constant against Dopamine beta hydroxylase purified from beef adrenals, catalytic constant (kcat). A digest of the protocol:
(§1)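 Bovine adrenal DBH, purified to homogeneity. Aliquots withdrawn at timed intervals and diluted into assay medium with 1 mM tyramine. Residual activity measured as octopamine formed, by reverse-phase HPLC with fluorescence detection. KI and kcat from Kitz–Wilson plot of t1/2 versus 1/I; kcat/KI calculated.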

For assay [2], the system named is Rattus norvegicus. Description: Compound was evaluated for the antihypertensive activity against DBH in conscious spontaneously hypertensive rats at the 30 doses (mg/Kg ip) after 1h. The format is functional. A digest of the protocol:
(§2)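 Conscious spontaneously hypertensive rats dosed intraperitoneally at 10, 30 or 100 mg/kg, n = 4–6 per group. Read-out is maximal change in mean arterial blood pressure (mmHg, mean ± SD), with duration of response in hours.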

For assay [3], the target named is T2, Dopamine beta-hydroxylase (Bos taurus, UniProt P15101).
T2 sequence (P15101 whole entry): T1 sequence (whole entry)
The assay can be described thus: Compound was determined for the kinetic constant against Dopamine beta hydroxylase purified from beef adrenals, inhibitory constant (Ki). In outline:
as §1

The nature of assay [4]: The ratio of Kinetic constant K cat / Ki of Dopamine Beta-hydroxylase inhibitor. A digest of the protocol:
as §1

In assay [5] the test system is Rattus norvegicus. Description: Compound was evaluated for the antihypertensive activity against DBH in conscious spontaneously hypertensive rats at the 100 doses (mg/Kg ip) after 2 hr. Type of assay: functional. A digest of the protocol:
as §2

Assay [6] deals with Rattus norvegicus. The assay can be described thus: Compound was evaluated for the antihypertensive activity against DBH in conscious spontaneously hypertensive rats at the 100 doses (mg/Kg ip). (MBP= mean arterial blood pressure).
Assay [7] relates to Rattus norvegicus. The assay can be described thus: Compound was evaluated for the antihypertensive activity against DBH in conscious spontaneously hypertensive rats at the 30 doses (mg/Kg ip) after >1h. (MBP= mean arterial blood pressure). The format is functional, Artery. A digest of the protocol:
as §2

In assay [8] the test system is Rattus norvegicus. The assay can be described thus: Compound was evaluated for the antihypertensive activity against DBH in conscious spontaneously hypertensive rats at the 10 doses (mg/Kg ip) after 1h. The format is functional. In outline: as §2
For assay [9], the system named is Rattus norvegicus. The assay can be described thus: Compound was evaluated for the antihypertensive activity against DBH in conscious spontaneously hypertensive rats at the 100 doses (mg/Kg ip) after 70h. Type of assay: functional. In outline: as §2
Assay [10] has as its system Rattus norvegicus. The assay can be described thus: Compound was evaluated for the antihypertensive activity against DBH in conscious spontaneously hypertensive rats at the 30 doses (mg/Kg ip) after 43h. Type of assay: functional. In outline: as §2
In assay [11] the test system is Rattus norvegicus. The assay can be described thus: Compound was evaluated for the antihypertensive activity against DBH in conscious spontaneously hypertensive rats at the 30 doses (mg/Kg ip) after 6h. The format is functional. In outline: as §2
In assay [12] the test system is Rattus norvegicus. The assay can be described thus: Compound was evaluated for the antihypertensive activity against DBH in conscious spontaneously hypertensive rats at the 100 doses (mg/Kg ip) after 3h. The format is functional. A digest of the protocol: as §2
For assay [13], the system named is Rattus norvegicus. Description: Compound was evaluated for the antihypertensive activity against DBH in conscious spontaneously hypertensive rats at the 30 doses (mg/Kg i.p.) after 3hr. Type of assay: functional. In outline: (§3)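 Conscious spontaneously hypertensive rats received a single intraperitoneal dose; the paper's dose levels were 10, 30 and 100 mg/kg. Mean arterial blood pressure was monitored. Values are the maximal change in mmHg and the duration of the response in h. Groups were n = 4–6, reported as mean ± SD.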

In assay [14] the test system is Rattus norvegicus. Description: Compound was evaluated for the antihypertensive activity against DBH in conscious spontaneously hypertensive rats at the 30 doses (mg/Kg ip) after 9 hr (MBP= mean arterial blood pressure). Type of assay: functional, Artery. In outline:
as §3

The subject of assay [15] is Rattus norvegicus. The assay can be described thus: Compound was evaluated for the antihypertensive activity against DBH in conscious spontaneously hypertensive rats at the 30 doses (mg/Kg ip) after 30h. Type of assay: functional. In outline: as §2
Assay [16] relates to Rattus norvegicus. The assay can be described thus: Compound was evaluated for the antihypertensive activity against DBH in conscious spontaneously hypertensive rats at the 100 doses (mg/Kg ip) after 79h. Type of assay: functional. A digest of the protocol:
as §2

On to `C=C(CN)c1ccsc1`, for which the k cat in [1] is 0.147 -1/min. In addition, the “Max MBP” value with Rattus norvegicus [2] is on record as -18 mmHg; in the assay with Rattus norvegicus [5], -54 mmHg. The compound also displayed a Ki in assay [3] of 570 µM. Also, the k cat/Ki in assay [4] came out at 257 M⁻¹ min⁻¹.
Turning to `C=C(CN)c1ccccc1`, in [1], the k cat is 0.04 -1/min. Moreover, the Ki in assay [3] was 13000 µM. Further, in assay [4], the k cat/Ki was found to be 3 M⁻¹ min⁻¹.
Taken in the same sequence, the figures for `CC#Cc1ccccc1` were 0.06 -1/min, 20000 µM and 6 M⁻¹ min⁻¹.
With `C=C(CNC)c1cccs1`, the k cat in assay [1] was 0.098 min⁻¹. In addition, the results for the “Max MBP” value in the assay with Rattus norvegicus [6] and in the assay on Rattus norvegicus [7] were -16 mmHg and -23 mmHg, respectively. This compound yielded a Ki in assay [3] of 2150 µM. Further, the k cat/Ki in assay [4] came to 44 M⁻¹ min⁻¹.
Take `C=C(CN)c1cccs1`: in [1], the k cat was 0.124 -1/min. In addition, the “Max MBP” value is on record as -19 mmHg in the assay on Rattus norvegicus [8], -34 mmHg with Rattus norvegicus [9] and -36 mmHg in the assay on Rattus norvegicus [10]. In [3], this compound displayed a Ki of 35 µM. Moreover, in assay [4], the k cat/Ki came out at 3540 M⁻¹ min⁻¹.
In the case of `C=C(CN)c1ccoc1`, the k cat in assay [1] was 0.077 -1/min. The results for the “Max MBP” value in the assay on Rattus norvegicus [11] and with Rattus norvegicus [12] were -20 mmHg and -21 mmHg, respectively. For the same compound, in assay [3], the Ki worked out at 230 µM. Also, the k cat/Ki in [4] was found to be 334 M⁻¹ min⁻¹.
Consider `NCC#Cc1ccccc1`, for which the k cat in [1] was 0.07 -1/min. Moreover, in the assay on Rattus norvegicus [13], the “Max MBP” value is reported as -13 mmHg. In [3], this compound displayed a Ki of 21 µM. In assay [4], the k cat/Ki was found to be 3330 M⁻¹ min⁻¹.
With `C=C(c1cccs1)C(C)N` (stereo unspecified), the k cat in [1] amounted to 0.058 min⁻¹. In assay [3], the Ki turned out to be 360 µM. Besides, the “Max MBP” value with Rattus norvegicus [14] is recorded as -16 mmHg. Further, the k cat/Ki in assay [4] turned out to be 161 M⁻¹ min⁻¹.
Regarding `C=C(CN)c1ccco1`, in assay [1], the k cat was 0.13 -1/min. For the same compound, the “Max MBP” value in the assay with Rattus norvegicus [8] is on record as -10 mmHg; in the assay with Rattus norvegicus [15], -26 mmHg; with Rattus norvegicus [16], -69 mmHg. In addition, the Ki in assay [3] amounted to 410 µM. For the same compound, in assay [4], the k cat/Ki turned out to be 317 M⁻¹ min⁻¹.

What is called Ki is the dissociation constant of the complex between target and ligand, obtained from inhibition or displacement. Read a high Ki as lower affinity.
